Laboratory results from the EternaBench riboswitch data.

Assays:
MS2 coat protein [1] = experiment: apparent Kd, MS2 coat protein; higher = weaker binding; RNA-MaP array
Outline: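 Apparent Kd values come from the median of binding-curve fits to single clusters. To obtain them, designed RNAs transcribed on an Illumina sequencing chip from sequenced DNA templates were incubated at room temperature with fluorescently labeled MS2 coat protein at 1.5 nM to 3 μM, with or without input ligand, for 0.8–1.5 h at the lowest and 10–20 min at the highest concentrations. Designs measured on fewer than 10 clusters were excluded.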

MS2 coat protein [2] = experiment: apparent Kd, MS2 coat protein; higher = weaker binding; RNA-MaP array; FMN 200 µM where present; conditions: designed as: OFF switch for flavin mononucleotide
Outline: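 The titrant was SNAP-549-labelled MS2 coat protein, run from 0.7 or 1.5 nM in doubling steps to 3 µM. It was applied to designs transcribed by stalled E. coli RNA polymerase on Illumina sequencing-chip clusters, without ligand first and then with constant ligand, in 100 mM Tris-HCl pH 7.5, 80 mM KCl, 4 mM MgCl2, BSA, DTT, yeast tRNA and Tween-20. The apparent Kd is the median of filtered per-cluster binding-curve fits, with green signal normalised to red-channel RNA signal and control-cluster median Fmax.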

[3] = designed as: ON switch for flavin mononucleotide, no ligand
[4] = ligand present: flavin mononucleotide, designed as: ON switch for flavin mononucleotide
[5] = designed as: OFF switch for flavin mononucleotide, no ligand
[6] = ligand present: flavin mononucleotide, designed as: OFF switch for flavin mononucleotide
[7] = ligand present: flavin mononucleotide

Sequence | apparent Kd (MS2 coat protein [1]; [3]) | apparent Kd (MS2 coat protein [1]; [4]) | apparent Kd (MS2 coat protein [1]; [5]) | apparent Kd (MS2 coat protein [1]; [6]) | also measured
GCAGGCGUUAAGAAGGUUCUCCCACAUGAGGAUCACCCAUGUUGACAUGCUAGAGUCAUUACAAGAAAGGAUAUUAGCGAAUUG | 114 nM | 25.8 nM | – | – | –
AAUCAGAAAGGAUAUACAAGGAUUUUAUAUAGCACUGCUGGACAUGAGGAUCACCCAUGUAGAAGGUUCGCCCU | – | – | 11.3 nM | 9.51 nM | –
AAAUUACACGAGAAGGGCAGUGAAUAUCUGUCUGCAGGAUAUCGCUACAUGAGGAUCACCCAUGUUUUCAGUAGUACUAGCGAA | – | – | 9.74 nM | 9.06 nM | –
UCUAAACAUGAGGAUCACCCAUGUGAUUUACUCGCAGGAUAUGAGAGCUUGCACACGCAAUCAGAAGGGCGUCGAA | 36.6 nM | 28.7 nM | – | – | –
CGGAUUUGGUAGAAGGUUUCGUCACAUAUCGCAAAAGGAUAUACUAAACAUGAGGAUCACCCAUGUGUCGUGGGAGUUAAUUCA | – | – | 72.3 nM | 70.5 nM | –
AUCUGGUUACAAGGAUAUCCAAUGUAAACAAUAGGAGAAGGAGUGAAAAGACCUAGGAAAACAUGAGGAUCACCCAUGUAAUUA | 111 nM | 39.1 nM | – | – | –
AGGCUUAAAAUGGAGGAUAUCUGUCGCAAAACAUGAGGAUCACCCAUGUACAUAAUGGGCACCACAGAGAAGGCCAUGUACUUUUC | 27.5 nM | 11.7 nM | – | – | –
CAAUGGACGGUAGGAUAUGUACUAGAGAAGCAGACAGAAGGACCUAGUCCGACAUGAGGAUCACCCAUGUGAAACCCGGUCCAG | – | – | 6.83 nM | 6.44 nM | –
UAAUGCAUAACAUGAGGAUCACCCAUGUAGUAAAAUGGUGGUUAGGAUAUAGCACGUGAAUCGACCUAGAAGGAACGUCCUUAC | – | – | 33.3 nM | 30 nM | –
GGGUGAAGUGAGAAGGUUGGUGCUAGUUAAUUCAAAGGAUAUCAUUACUACGACAUGAGGAUCACCCAUGUAGCUGUACUGGAA | – | – | 14.3 nM | 12.4 nM | –
UACCAAAUCACAGGAUAUGAGGCGCCAGCUAGGUCAGAAGGGUGACAUGAGGAUCACCCAUGUUCGCAGAAAAUAAUUGCUAAG | 688 nM | 678 nM | – | – | –
UGGUAGUUGGAGAAGGGAUCGUCGGAACCCAGAUCAGGAUAUCCGACUACAUGAGGAUCACCCAUGUCCUAUCAGUACAAGUAC | – | – | 20.2 nM | 41 nM | –
CUCAAUUAAGAGAAGGUUACUUGUGUUACGUGUAAAGGAUAUCUAAGCGCUAGGCACAUGAGGAUCACCCAUGUUCCUGCCUUU | 7.64 nM | 6.03 nM | – | – | –
UCCAGACAUGAGGAUCACCCAUGUUCAUGCCUCGGAGGAUAUCUAUGGGUGGAGGACUUUAGAGAAGGCCGAUCCG | 674 nM | 458 nM | – | – | –
UCCACACAUGAGGAUCACCCAUGUUGAGAUACCAGUAAACCAAAAUACCCUUGGCAGCUCCUACGCUCUUACAGCGGGAAUAUCC | – | – | – | – | apparent Kd (MS2 coat protein [1]; designed as: ON switch for theophylline, no ligand): 15.8 nM; apparent Kd (MS2 coat protein [1]; ligand present: theophylline, designed as: ON switch for theophylline): 23.1 nM
AGAUCACAUGAGGAUCACCCAUGUCAGGAACUAAGGUACGCUAGAAGGCCGGAUAUGCGGGAAGCGGAGGAUAUAGCAAGCAUC | 40.8 nM | 19.6 nM | – | – | –
UUCGACCACGAGAAGGUGACGAAGGCCGAUUGUCAAGGAUAUCGACACAUGAGGAUCACCCAUGUCAGAGCGGGACUAACUAAA | 22.6 nM | 12.8 nM | – | – | –
AAGGUCCAAGAGAAGGCGCUCAUGGGAUCAAGACAUGAGGAUCACCCAUGUUGGCGCAGCACAAGCGAGGAUAUCUCCACCGGC | 420 nM | 330 nM | – | – | –
AAGAAGUACCAGAAGGGAGGAGGAAAUCUACAUGAGGAUCACCCAUGUACUUGCGGAUUUAAAUCUCAGGAUAUGGGAUACACA | 49.7 nM | 12.9 nM | – | – | –
CAGGGACAUGAGGAUCACCCAUGUAAGGAUAUGCCCAAAAGAGCGACUACUAAAGGAGGCAGAAGGUACGAACG | – | – | 28.6 nM | 31.6 nM | –
GACAUGAGGAUCACCCAUGUGGGAAAGGUGUACUCUUGCGACUAGGAUAUGUUGUGGUCCCAGAGACAGAAGGAGUGGCGACGU | – | – | 52.1 nM | 42 nM | –
UCGAUACCUCUAAUGAAGACAUGAGGAUCACCCAUGUUUAACAGAAGGUAGUCGGGAAGAUAGACUAAGGAUAUGUUGCAGGUG | – | – | 9.63 nM | 24.3 nM | –
UUUCGUAACCAACAUGAGGAUCACCCAUGUAGAAAGUUCCUAAGAAGGACAUAACCCAAUAGCAUGUAGGAUAUAAGUAAUCAC | 12.1 nM | 10.8 nM | – | – | –
ACUUAGAGAUAGAAGGAUGGAGUCAGGGUCCACAUAGGAUAUAUCUUGCACGAAACAUGAGGAUCACCCAUGUUGGAAUCCUCU | – | – | 30.4 nM | 27.8 nM | –
AGCAGCCCUAAAGGAUAUUUGCGCGAGCAAAGCAAAGAAGGUUAAGGGUGGGCUUCAGAGACUACAUGAGGAUCACCCAUGUCC | 448 nM | 112 nM | – | – | –
ACGGGAGCAGAAGGAUAUAGGGUAGGUAUUAGACUAGAAGGACUCUUACAUGAGGAUCACCCAUGUAGUUCAGAAUGGGAAAUC | 45.5 nM | 40.4 nM | – | – | –

Sequence | apparent Kd (MS2 coat protein [1]; [3]) | apparent Kd (MS2 coat protein [1]; [4]) | apparent Kd (MS2 coat protein [1]; [5]) | apparent Kd (MS2 coat protein [1]; [6]) | also measured
AGCGCUUAACCAUAGGAUAUAUUGAUCAUUACAUGAGGAUCACCCAUGUGUCGAAGAAGGCAAUCAUAGAAGGAUGUCAUGUCGCU | 26.7 nM | 17.3 nM | – | – | –
CCACGGAGUUUAGGAUAUGUCGGCUUGGAGUUUACAGAAGGAAAUUGCGCAGCCACAUGAGGAUCACCCAUGUUCGGAAAUACG | 31 nM | 21.4 nM | – | – | –
GAUCAACAUGAGGAUCACCCAUGUCAGGAUAUGCAGACAGUCUUUACGUCAGUCGUAAGCAGAAGGGACUACGG | – | – | 52.5 nM | 69.6 nM | –
UAGAGGUACGUUGGCGAACAUGAGGAUCACCCAUGUAAAUGAAGAAGGUGUGUUGCGCAAAACGACAAGGAUAUUCAAGACAUC | 83.4 nM | 50.7 nM | – | – | –
GGUACGGCAGGAUAUGGCCUGGACUACAUGAGGAUCACCCAUGUCUUGCAGAAUGUCUAGCCAGAAGGGCCAUGAA | – | – | 14.6 nM | 8.52 nM | –
GGCUACAUGAGGAUCACCCAUGUUUCUCGUCGAGGACCGGUACGGCCGCCACUCGUUGUUGGGACUCAGUAUCAGUCGUUAGUUU | – | – | – | – | apparent Kd (MS2 coat protein [1]; designed as: ON switch for tryptophan, no ligand): 25.5 nM; apparent Kd (MS2 coat protein [1]; ligand present: tryptophan, designed as: ON switch for tryptophan): 57 nM
UCUAGUGCAUAGGAUAUCAUGGUUCAUUAGUACUGAGAAGGAUGCACAUGAGGAUCACCCAUGUUCUCUGACAG | – | – | 26.2 nM | 80.5 nM | –
AAAAUGGAUUGAACAUGAGGAUCACCCAUGUCCUGCCCGCAUUAGGAUAUCGAUAACUUGAGUACCGAGAAGGAAUGAUGAUCG | 12.6 nM | 13.2 nM | – | – | –
UAUACUAAUGUCAGGAUAUUAUAAAGUAAGAUAUAUAAGAAGGGACAUGAGGAUCACCCAUGUGACAAGGACGA | – | – | 13.4 nM | 29.8 nM | –
UUCUGGCCGCAGAAGGAGGAUCUGGUUGAAAUCCUAGGAUAUGCAUCUAACCACUGGUCCACAUGAGGAUCACCCAUGUCAGAC | – | – | 16.3 nM | 12.4 nM | –
AGUUGAGGAGGAUAUACAUGAGGAUCACCCAUGUGACUGUGUCUGUUGCGCUGGAUCGGUAGAAGGCCUUAGUA | – | – | 12.2 nM | 16.4 nM | –
GUGCUACAUGAGGAUCACCCAUGUGUGUAACAACAAGGAUAUGAUGCUUUGCCCGAAAGGUCAGAAGGUGUACGGC | 12.9 nM | 11.1 nM | – | – | –
UACCUUAUGGAGAAGGCACGUCUCAGAGGAGCAACAUGAGGAUCACCCAUGUACCUGGGCUGAAGUGAGGAUAUCCAAAUCCCA | 14.4 nM | 7.18 nM | – | – | –
UAUUAACAUGAGGAUCACCCAUGUUAUAGAGACCUAGGAUAUGCUUGCAUCCUCGCUCGUGCAGAAGGAGGUUUAU | 7.08 nM | 5.88 nM | – | – | –
GGAUAACCGAAGAAGGAGGUUUGUAUGGAAUACCUAGGAUAUUCGCGAGCGUGGGCCACAUGAGGAUCACCCAUGUCGGCAGUU | – | – | 12.8 nM | 10.4 nM | –
AGUGGACUGAGGCAGGAUAUCUAUUCAGGAACAUGAGGAUCACCCAUGUCAUGAAAUGACUCGUGAGAGAAGGGCCGUCAACUUAU | 22.9 nM | 29.5 nM | – | – | –
UACGUGUUAGGAUAUCGAGUAGUAUGGCUGGCCUGCAAAACCGAGAAGGAACAUGAGGAUCACCCAUGUAUCUU | – | – | 8.05 nM | 11.3 nM | –
AUCGAUAAGAAGAAGGCAUUGGCGAUGACGUUAUGAGGAUAUUCAACUACAGCUUGACCACUACAUGAGGAUCACCCAUGUGAA | 19.6 nM | 12.1 nM | – | – | –
UUAGAAUACUAAGGAUAUGAUUAUGGCGCACCGCUGUCCGGUGUACAUGAGGAUCACCCAUGUAAUCAGAAGGUAGACUUGUCC | 9.94 nM | 8.91 nM | – | – | –
CCCACGUACGAGAAGGCACCGGUUUGAUCCACGUAAGUCCUUUACAUGAGGAUCACCCAUGUAGGUGAGGAUAUCGUCAUGACU | – | – | 160 nM | 264 nM | –
GACUUGCAAGAGAAGGCGGCCACCAAUCAUCGGAGUGUAAACUCUACAUGAGGAUCACCCAUGUCCGAGGAUAUCUUCAUCAGU | 59.9 nM | 69.8 nM | – | – | –
GGGCCACAUAAGAAGGUGAGCCACAGCGGCGUUCAAGGAUAUUAUAGGUAACCCACCAGACAUGAGGAUCACCCAUGUAGUGUC | 36.7 nM | 25.2 nM | – | – | –
AAUGACGCGAAGAAGGACUGAUACCAGCUAAAAGUAGGAUAUUCUGAACGUGGACGGUUUACAUGAGGAUCACCCAUGUAUGAA | – | – | 9.29 nM | 9.01 nM | –
CCUAUCAAACGAGGAUAUGUGCGGACAAGAAACACAGAAGGCGAACCACAUGAGGAUCACCCAUGUACGAAGACAAAGCAAGAA | 22.7 nM | 14.5 nM | – | – | –
CUGUGACGGUGCGCAAGUGGACGGAGAAGGGACACAUGAGGAUCACCCAUGUGAGCCUGCUAUUGUCAGGAUAUCCGUUCGUAC | – | – | – | – | apparent Kd (MS2 coat protein [2]; no ligand): 8.69 nM; apparent Kd (MS2 coat protein [2]; [7]): 13.8 nM
CAUCAUCAAGUGAGGAUAUCGUCAAAUCAAUCAAACGAGAAGGCACAUGAGGAUCACCCAUGUCGACUCAUCAA | – | – | – | – | apparent Kd (MS2 coat protein [2]; no ligand): 18.3 nM; apparent Kd (MS2 coat protein [2]; [7]): 24.9 nM
